Laboratory results taken from ChEMBL document CHEMBL3779845, “Synthesis and antitumor activity evaluation of a novel combi-nitrosourea prodrug: Designed to release a DNA cross-linking agent and an inhibitor of O(6)-alkylguanine-DNA alkyltransferase” (Bioorg Med Chem, 2016).

Experiments:
[1] = Drug level in PBS treated with 3-(3-(((2-Amino-9H-purin-6-yl)oxy)methyl)benzyl)-1-(2-chloroethyl)-1-nitrosourea by HPLC-UV analysis; assay type: physicochemical; settings: buffer
Summary of the method: (§1)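 Stock dissolved in minimal DMSO, diluted into PBS (pH 7.4) or MEM-EBSS containing 10% FBS plus penicillin/streptomycin to 0.1 mM final. Incubated at 37 °C, with aliquots taken at set times over 8 h and frozen. Medium samples were deproteinized with an equal volume of acetonitrile and centrifuged. Analysis by HPLC-UV on C18, eluting 50% 50 mM ammonium acetate pH 4.5 / 50% methanol at 1.0 mL/min.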

[2] = Retention time of the compound in PBS/MEM-EBSS treated with 3-(3-(((2-Amino-9H-purin-6-yl)oxy)methyl)benzyl)-1-(2-chloroethyl)-1-nitrosourea by HPLC-UV analysis; assay type: physicochemical; settings: buffer; summary of the method: as §1
[3] = Drug level in MEM-EBSS treated with 3-(3-(((2-Amino-9H-purin-6-yl)oxy)methyl)benzyl)-1-(2-chloroethyl)-1-nitrosourea by HPLC-UV analysis; assay type: physicochemical; summary of the method: as §1
SF-126 = assay: Potency index, ratio IC50 of ACNU to ratio IC50 of compound for human SF126 cells expressing low level of AGT; assay type: functional
[4] = Induction of dG-dC cross linking in human SF763 cells expressing high level of AGT assessed as level of dG-dC cross link per mg of DNA at 0.4 mM after 12 hrs by HPLC-ESI-MS/MS analysis; assay type: functional
Summary of the method: (§2)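 SF763 glioma cells (mer+, 119 fmol AGT/10^6 cells) in MEM-EBSS/10% FBS were grown to about 90% confluence and exposed for 12 h. DNA was isolated by proteinase K/RNase/phenol-chloroform, then digested with four enzymes and spiked with 15N3-dG-dC. Isotope-dilution HPLC-ESI-MS/MS; dG-dC given as fmol per mg DNA, with DNA estimated from dGuo content. Mean ± SD of triplicates.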

[5] = Cytotoxicity against human SF-767 cells expressing moderate level of AGT assessed as cell survival after 24 hrs by CCK8 assay; settings: SF767, 24 h
[6] = Cytotoxicity against human SF763 cells expressing high level of AGT assessed as cell survival after 24 hrs by CCK8 assay; assay type: functional, cell-based; settings: SF763, 24 h
Summary of the method: (§3)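 Glioma cells kept in MEM-EBSS with 10% FBS, 37 °C, 5% CO2. Seeded 5000 cells/well, grown 24 h, then 24 h drug exposure over a range of concentrations. Read-out: CCK8 (10%, 3 h), A450. Survival % = (A_drug−A_blank)/(A_control−A_blank)×100. Mean ± SD of at least three independent experiments. DMSO or ethanol vehicle kept below 0.1%.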

[7] = Cytotoxicity against human SF126 cells expressing low level of AGT assessed as cell survival after 24 hrs by CCK8 assay; assay type: functional, cell-based; settings: SF-126, 24 h; summary of the method: as §3
Calf thymus DNA [8] = assay: Induction of dG-dC cross linking in calf thymus DNA assessed as level of dG-dC cross link per mg of DNA at 0.4 mM after 12 hrs by HPLC-ESI-MS/MS analysis; assay type: nucleic-acid assay; settings: Bos taurus
Summary of the method: (§4)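 CT DNA at 1 mg/mL in buffer (10 mM Tris, 50 mM NaCl, 50 mM Na2HPO4, pH 7.4) was given the compound from a DMSO solution and incubated 12 h at 37 °C. DNA was ethanol-precipitated and digested (DNase I, S1 nuclease, alkaline phosphatase, phosphodiesterase I), with 15N3-dG-dC internal standard at 9.6 nM final. Quantitation by isotope-dilution HPLC-ESI-MS/MS in positive SRM mode. Results given as fmol/mg DNA, mean ± SD of triplicates.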

[9] = Half life of compound in PBS by HPLC-UV analysis
[10] = Half life of compound in MEM-EBSS by HPLC-UV analysis in presence of 10% fetal bovine serum; assay type: physicochemical; settings: cattle, MEM-EBSS with 10% fetal bovine serum; summary of the method: as §1
Calf thymus DNA [11] = assay: Induction of dG-dC cross linking in calf thymus DNA assessed as level of dG-dC cross link per mg of DNA at 0.1 mM after 12 hrs by HPLC-ESI-MS/MS analysis; assay type: nucleic-acid assay; settings: Bos taurus; summary of the method: as §4
Calf thymus DNA [12] = assay: Induction of dG-dC cross linking in calf thymus DNA assessed as level of dG-dC cross link per mg of DNA at 0.2 mM after 12 hrs by HPLC-ESI-MS/MS analysis; assay type: nucleic-acid assay; settings: Bos taurus; summary of the method: as §4
Calf thymus DNA [13] = assay: Induction of dG-dC cross linking in calf thymus DNA after 12 hrs by HPLC-ESI-MS/MS analysis; assay type: nucleic-acid assay; settings: Bos taurus
Summary of the method: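 Calf thymus DNA at 1 mg/mL in buffer (10 mM Tris, 50 mM NaCl, 50 mM Na2HPO4, pH 7.4) was treated with 0.1, 0.2 or 0.4 mM final for 12 h at 37 °C, then ethanol-precipitated. Digestion with DNase I, S1 nuclease, CIAP and phosphodiesterase I, spiked with 15N3-dG-dC internal standard. Isotope-dilution HPLC-ESI-MS/MS (SRM, positive mode), reported as fmol/mg DNA, mean ± SD of triplicates.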

[14] = Retention time of the compound in PBS/MEM-EBSS by HPLC-UV analysis; assay type: physicochemical; settings: buffer; summary of the method: as §1
[15] = Induction of dG-dC cross linking in human SF763 cells expressing high level of AGT assessed as level of dG-dC cross link per mg of DNA at 0.1 mM after 12 hrs by HPLC-ESI-MS/MS analysis; assay type: functional; summary of the method: as §2
[16] = Induction of dG-dC cross linking in human SF763 cells expressing high level of AGT assessed as level of dG-dC cross link per mg of DNA at 0.2 mM after 12 hrs by HPLC-ESI-MS/MS analysis; assay type: functional; summary of the method: as §2
[17] = Cytotoxicity against human SF-767 cells expressing high level of AGT assessed as cell death after 24 hrs by CCK8 assay; assay type: functional; summary of the method: as §3
[18] = Cytotoxicity against human SF763 cells expressing high level of AGT assessed as cell death after 24 hrs by CCK8 assay; assay type: functional; summary of the method: as §3
[19] = Cytotoxicity against human SF126 cells expressing low level of AGT assessed as cell death after 24 hrs by CCK8 assay; assay type: functional, SF-126; summary of the method: as §3
[20] = Half life of compound in serum containing medium; assay type: ADME
Summary of the method: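 Compound at 0.1 mM final (from DMSO stock) in MEM-EBSS with 10% FBS, penicillin/streptomycin, incubated 37 °C up to 8 h. Aliquots precipitated with equal volume acetonitrile, centrifuged, supernatant run on HPLC-UV. C18 column, 50% 50 mM ammonium acetate pH 4.5 / 50% methanol, 1.0 mL/min. Half-life read from degradation curve.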

[21] = Cytotoxicity against human SF763 cells expressing high level of AGT assessed as cell survival after 24 hrs by CCK8 assay in presence of O6-BG; assay type: functional, cell-based; settings: SF763, 24 h
Summary of the method: (§5)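 Cells were seeded at 5000 cells/well and grown 24 h. They were pretreated 2 h with O6-BG at 20 µM final, then switched to fresh medium holding ACNU or BCNU at various concentrations for 24 h. Read-out: CCK8 (10%, 3 h), absorbance 450 nm. Survival expressed relative to untreated cells after blank subtraction. Mean ± SD, ≥3 independent experiments.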

[22] = Cytotoxicity against human SF-767 cells expressing moderate level of AGT assessed as cell survival after 24 hrs by CCK8 assay in presence of O6-BG; settings: SF767, 24 h
[23] = Cytotoxicity against human SF126 cells expressing low level of AGT assessed as cell survival after 24 hrs by CCK8 assay in presence of O6-BG; assay type: functional, cell-based; settings: SF-126, 24 h; summary of the method: as §5

Row | SMILES | Drug metabolism [1] | Retention_time [2] [min] | Drug metabolism [3] | Activity [4] [fmol] | IC50 [5] [µM] | IC50 [6] [µM] | IC50 [7] [µM] | Activity (Calf thymus DNA [8]) [fmol] | Activity (Calf thymus DNA [11]) [fmol] | Activity (Calf thymus DNA [12]) [fmol] | Activity [15] [fmol] | Activity [16] [fmol] | IC50 [21] [µM] | IC50 [22] [µM] | IC50 [23] [µM] | also measured
1 | Nc1nc(OCc2cccc(CN=C=O)c2)c2nc[nH]c2n1 | metabolite_detected | 16.25 | metabolite_detected |  |  |  |  |  |  |  |  |  |  |  |  | 
2 | Nc1nc(OCc2cccc(CNC(=O)N(CCCl)N=O)c2)c2nc[nH]c2n1 |  |  |  | 787 | 25 | 35 | 50 | 10300 | 3880 | 6100 | 267 | 713 |  |  |  | Ratio IC50 (SF-126): >6; half-life [9]: 30 min; half-life [10]: 18 min; Activity (Calf thymus DNA [13]): Dose-dependent effect; Retention_time [14]: 23.93 min
3 | NCc1cccc(COc2nc(N)nc3nc[nH]c23)c1 | metabolite_detected | 13.85 | metabolite_detected |  |  |  |  |  |  |  |  |  |  |  |  | mortality [17]: <3%; mortality [18]: <3%; mortality [19]: <3%
4 | O=NN(CCCl)C(=O)NCCCl [CARMUSTINE] |  |  |  | 342 | 45 | 100 | 20 | 24300 | 6160 | 13600 | 145 | 224 | 55 | 30 | 25 | half-life [20]: 15 min
5 | Cc1ncc(CNC(=O)N(CCCl)N=O)c(N)n1 [NIMUSTINE] |  |  |  | 568 | 500 | > 1000 | 320 | 34900 | 8750 | 16800 | 172 | 447 | 1000 | 400 | 310 | 
